Test results taken from publication PMC6146057 (ACS chemical neuroscience, 2018).
Several values for one entry are separate records, joined by “and”; a condition that tells them apart may be missing. Identical values can stand only once.

Legend:
M1 = biological target: T1, M1 (Homo sapiens, UniProt P11229); test: Calcium mobilization assay, high expression human M1 cell line; type: cell-based
T1 sequence (P11229 1-460): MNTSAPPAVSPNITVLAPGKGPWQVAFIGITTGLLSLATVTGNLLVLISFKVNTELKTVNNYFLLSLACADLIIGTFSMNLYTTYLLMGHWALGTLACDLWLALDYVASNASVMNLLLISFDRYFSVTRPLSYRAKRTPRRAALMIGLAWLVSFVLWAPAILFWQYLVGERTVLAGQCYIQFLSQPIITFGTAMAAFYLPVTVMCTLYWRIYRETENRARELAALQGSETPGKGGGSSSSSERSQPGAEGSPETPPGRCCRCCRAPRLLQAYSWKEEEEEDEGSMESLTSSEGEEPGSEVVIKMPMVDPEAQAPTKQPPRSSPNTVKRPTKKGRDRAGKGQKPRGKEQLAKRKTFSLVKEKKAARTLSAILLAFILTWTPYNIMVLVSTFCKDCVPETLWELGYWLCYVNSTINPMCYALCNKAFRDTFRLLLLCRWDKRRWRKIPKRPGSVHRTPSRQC
In short: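 Muscarinic receptor-expressing CHO cells were plated at 20,000 cells/well in medium without G418 the day before. They were loaded with 1.15 μM Fluo-4 AM for 45 min at 37 °C in HBSS with 20 mM HEPES and 2.5 mM probenecid. Test compound (10-point 1:3 series, top final 30 μM) was added for 2.5 min, then EC20 ACh for 1 min. Calcium flux was fitted with a four-parameter logistic curve.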

[1] = Plasma protein binding by equilibrium dialysis, rat; type: in vitro ADME; details: pH 7.4
In short: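 Plasma spiked with test article was dialysed against 25 mM phosphate buffer, pH 7.4, by equilibrium dialysis for 4 h at 37 °C with shaking. Aliquots from each chamber were matrix-matched, extracted with ice-cold acetonitrile, centrifuged and quantified by LC/MS/MS.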

cytochrome P450 1A2 = biological target: T2, cytochrome P450 1A2 (Homo sapiens, UniProt P05177); test: CYP450 inhibition in human liver microsomes, 1A2; type: in vitro ADME
T2 sequence (P05177 1-516): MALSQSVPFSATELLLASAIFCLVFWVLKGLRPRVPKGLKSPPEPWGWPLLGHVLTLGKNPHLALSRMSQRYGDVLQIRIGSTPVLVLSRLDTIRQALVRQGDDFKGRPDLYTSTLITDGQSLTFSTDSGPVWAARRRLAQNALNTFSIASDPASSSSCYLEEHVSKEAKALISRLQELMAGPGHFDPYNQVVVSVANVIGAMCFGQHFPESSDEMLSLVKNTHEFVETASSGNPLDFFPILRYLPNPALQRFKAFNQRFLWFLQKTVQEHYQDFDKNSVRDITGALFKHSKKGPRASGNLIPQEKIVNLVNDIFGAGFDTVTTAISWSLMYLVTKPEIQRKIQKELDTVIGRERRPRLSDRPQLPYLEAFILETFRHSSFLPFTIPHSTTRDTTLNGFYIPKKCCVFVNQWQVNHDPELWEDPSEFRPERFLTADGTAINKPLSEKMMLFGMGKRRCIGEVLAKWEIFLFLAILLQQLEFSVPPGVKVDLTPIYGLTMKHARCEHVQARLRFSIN

cytochrome P450 2C9 = cytochrome P450 2C9 (Homo sapiens, UniProt P11712); test: CYP450 inhibition in human liver microsomes, 2C9; type: in vitro ADME
cytochrome P450 2D6 = cytochrome P450 2D6 (Homo sapiens, UniProt P10635); test: CYP450 inhibition in human liver microsomes, 2D6; type: in vitro ADME
[2] = Rat brain:plasma distribution; type: in vivo; details: male, Sprague-Dawley, brain and plasma, intravenous
In short: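 Dual-cannulated male Sprague–Dawley rats received a cassette IV dose of 0.2–0.25 mg/kg per compound via the jugular vein. The vehicle was about 10% ethanol, 40% PEG400 and 50% DMSO. Carotid blood and brain were collected at 0.25 h. Brains were rinsed in PBS, snap frozen and bead-homogenised, and plasma and brain were analysed by LC/MS/MS.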

[3] = Mouse plasma-brain exposure; type: in vivo; details: male, C57BL/6J, brain and plasma, intraperitoneal, 100 mg/kg
In short: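 Male C57BL/6J mice aged 7–9 weeks were dosed i.p. with test compound in 10% Tween 80 (1–10 mg/mL, 10 mL/kg). Brain and trunk blood were collected at 0.25 h. Brains were washed in cold saline and frozen on dry ice. EDTA plasma was separated, and both matrices were analysed by LC/MS/MS.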

[4] = Rat PK IV/PO crossover study; type: in vivo
In short: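 Male Sprague–Dawley rats with carotid and jugular cannulae (n = 2) were dosed IV at 1.0 mg/kg in 10% EtOH, 50% PEG 400 and 40% saline. For oral dosing, fasted rats received 3 mg/kg by gavage as a microsuspension in 30% Captisol. Carotid blood was sampled from 0.117 to 24 h, and EDTA plasma was analysed by LC/MS/MS. Parameters came from noncompartmental analysis.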

rats = test: Novel object recognition task; type: in vivo, rat
In short: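 Male Sprague–Dawley rats were habituated to the arena. They received vehicle (10% Tween 80) or test compound at 1–10 mg/kg i.p. (1 mL/kg; n = 12) 30 min before a 10 min exposure to two identical objects. After 24 h, one object was replaced by a novel one and exploration was recorded for 3 min. A blinded observer scored exploration, and the recognition index was (novel − familiar)/total exploration time.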

Chain of cytochrome P450 2D6 (P10635 whole entry): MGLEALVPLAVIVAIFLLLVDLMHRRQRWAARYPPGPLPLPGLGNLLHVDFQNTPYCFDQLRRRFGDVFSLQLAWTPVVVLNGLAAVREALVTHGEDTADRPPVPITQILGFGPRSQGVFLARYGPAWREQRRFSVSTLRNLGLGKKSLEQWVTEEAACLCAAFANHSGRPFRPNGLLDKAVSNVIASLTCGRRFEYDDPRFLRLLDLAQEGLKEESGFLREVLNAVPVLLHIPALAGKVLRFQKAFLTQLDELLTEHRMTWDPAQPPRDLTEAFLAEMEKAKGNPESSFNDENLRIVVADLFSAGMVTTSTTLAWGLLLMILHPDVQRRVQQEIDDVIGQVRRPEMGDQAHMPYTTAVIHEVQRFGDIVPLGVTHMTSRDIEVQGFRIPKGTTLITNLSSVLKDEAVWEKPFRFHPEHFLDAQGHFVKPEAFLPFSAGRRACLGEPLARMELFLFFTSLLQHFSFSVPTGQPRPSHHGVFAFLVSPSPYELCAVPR
Chain of cytochrome P450 2C9 (P11712 whole entry): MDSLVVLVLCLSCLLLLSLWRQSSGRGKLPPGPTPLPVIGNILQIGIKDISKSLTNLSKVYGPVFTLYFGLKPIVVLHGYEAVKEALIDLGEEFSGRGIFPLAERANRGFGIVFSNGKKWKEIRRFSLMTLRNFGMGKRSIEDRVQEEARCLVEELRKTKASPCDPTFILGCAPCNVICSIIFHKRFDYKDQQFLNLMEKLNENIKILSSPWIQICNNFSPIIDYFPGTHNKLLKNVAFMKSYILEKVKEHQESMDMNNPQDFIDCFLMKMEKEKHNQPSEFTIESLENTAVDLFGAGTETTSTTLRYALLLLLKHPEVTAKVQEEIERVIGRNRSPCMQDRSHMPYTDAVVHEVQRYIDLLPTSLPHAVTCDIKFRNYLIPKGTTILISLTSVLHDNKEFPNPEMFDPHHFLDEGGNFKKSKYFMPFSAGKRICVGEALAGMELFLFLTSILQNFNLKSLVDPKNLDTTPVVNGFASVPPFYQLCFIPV

EC50 (M1; Human M1 CRC EC50, Figure 4A): 0.308 µM
EC50 (M1; M1 PAM EC50, human M1, high expression line, EC20 ACh): 0.31 µM
EC50 (M1; M1 PAM pEC50, human M1, high expression line, EC20 ACh): 0.295 µM
EC50 (M1; M1 agonist activity pEC50, human M1, high expression line, compound alone): 4.07 µM and 4.27 µM
M1 PAM efficacy, % ACh Max (M1; human M1, high expression line): 85 ± 2 % ACh Max
M1 agonist activity, % ACh Max (M1; human M1, high expression line, compound alone): 39 ± 3 % ACh Max and 29 ± 6 % ACh Max
fraction unbound at 4 h [1]: 0.11
IC50 (cytochrome P450 1A2): > 30 µM
IC50 (cytochrome P450 2C9): 18.8 µM
IC50 (cytochrome P450 2D6): 29.8 µM
Kp at 0.25 h [2]: 0.18
Kp uu at 0.25 h [2]: 0.05
Kp at 0.25 h [3]: 0.67
Kp uu at 0.25 h [3]: 0.17
half-life ([4]; male, Sprague-Dawley, rat, plasma): 1.2 h
Vd ([4]; male, Sprague-Dawley, rat, plasma, intravenous, 1 mg/kg): 1.8 L/kg
clearance ([4]; male, Sprague-Dawley, rat, plasma, iv, 1 mg/kg): 89 mL/min/kg
bioavailability ([4]; male, Sprague-Dawley, rat, plasma, po, 3 mg/kg): 95.9%
Structure (SMILES): O=C(N[C@H]1CCCC[C@@H]1O)[C@H]1CN(Cc2ccc(-n3cccn3)cc2)c2ccccc2O1 [VU0486846, (2R)-N-[(1S,2S)-2-Hydroxycyclohexyl]-4-[(4-pyrazol-1-ylphenyl)-methyl]-2,3-dihydro-1,4-benzoxazine-2-carboxamide]
Adverse events or cholinergic side effects in PK study ([4]; rat PK study): No adverse events or cholinergic side effects
Effect on recognition memory (rats; 1–10 mg/kg i.p.): dose-dependently enhanced recognition memory
minimum effective dose, novel object recognition (rats; i.p., 30 min pretreatment, memory assessed 24 h later): 3 mg/kg
